Test results: ChEMBL document CHEMBL4428038, “Overcoming chloroquine resistance in malaria: Design, synthesis and structure-activity relationships of novel chemoreversal agents” (Eur J Med Chem, 2016)
≈ marks a conversion by molar mass, not a printed value. Calls of active or inactive are those of the source. The rule behind the calls is not given here.

Experiments:
[1] = tested on: Plasmodium falciparum; assay: Potentiation of chloroquine-induced antimalarial activity against chloroquine-sensitive Plasmodium falciparum HB3 isolate MRA-155 assessed as reduction in chloroquine IC50 at 500 nM relative to chloroquine alone; type: functional
[2] = tested on: T1, Chloroquine resistance transporter (Plasmodium falciparum), Q9N623 [K76T]; assay: Inhibition of CRT K76T mutant in chloroquine-resistant Plasmodium falciparum NHP4559 assessed as reversal of chloroquine resistance by measuring reduction in chloroquine IC50 at 500 nM relative to chloroquine alone
T1 sequence (whole entry): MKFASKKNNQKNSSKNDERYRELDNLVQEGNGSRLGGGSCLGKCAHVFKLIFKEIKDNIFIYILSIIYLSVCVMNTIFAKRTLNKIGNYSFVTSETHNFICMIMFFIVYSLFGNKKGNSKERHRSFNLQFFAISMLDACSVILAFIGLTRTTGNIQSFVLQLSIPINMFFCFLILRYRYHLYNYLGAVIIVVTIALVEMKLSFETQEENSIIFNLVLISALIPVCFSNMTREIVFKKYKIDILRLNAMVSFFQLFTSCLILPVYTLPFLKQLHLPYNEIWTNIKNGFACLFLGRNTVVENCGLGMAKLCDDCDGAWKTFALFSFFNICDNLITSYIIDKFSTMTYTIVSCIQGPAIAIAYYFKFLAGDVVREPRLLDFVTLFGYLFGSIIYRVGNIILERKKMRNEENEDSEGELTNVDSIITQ

[3] = tested on: T1, Chloroquine resistance transporter (Plasmodium falciparum), Q9N623 [K76T]; assay: Inhibition of CRT K76T mutant in chloroquine/artemisinin-resistant Plasmodium falciparum NHP4773 assessed as reversal of chloroquine resistance by measuring reduction in chloroquine IC50 at 500 nM relative to chloroquine alone
[4] = tested on: Plasmodium falciparum K1; assay: Inhibition of CRT CVIET haplotype mutant in Plasmodium falciparum K1 isolate MRA-159 infected in erythrocytes assessed as chloroquine-coumarin probe accumulation at 10 uM after 10 hrs by Hoechst 33342 staining based flow cytometry (reference value: 35.57 +/- 3.84%); type: cell-based; set-up: scale not given: the % may be the effect or the level left
Procedure, shortened: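 Infected erythrocyte cultures at 2.5% hematocrit and 7–12% parasitemia, synchronized to late-ring/early-trophozoite stage, were incubated with chloroquine-coumarin probe plus test agent for 10 h at 37 C. Cells were then washed, resuspended in PBS and read by flow cytometry (405 nm excitation, 450/50 filter). Hoechst-stained duplicate wells set parasitemia. Uptake = % infected erythrocytes fluorescent. Controls: PBS (negative), desipramine and parent compound (positive). ≥3 independent experiments; mean ± SEM.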

[5] = tested on: Plasmodium falciparum; assay: Intrinsic antimalarial activity against chloroquine-resistant Plasmodium falciparum NHP4559 harboring CRT K76T mutant assessed as reduction in parasite viability at 500 nM; type: functional, organism-based
[6] = tested on: Plasmodium falciparum K1; assay: Inhibition of CRT CVIET haplotype mutant in chloroquine-resistant Plasmodium falciparum K1 isolate MRA-159 assessed as reversal of chloroquine resistance by measuring reduction in chloroquine IC50 at 500 nM relative to chloroquine alone
[7] = tested on: Plasmodium falciparum; assay: Intrinsic antimalarial activity against intermediate chloroquine-resistant Plasmodium falciparum 7G8 isolate MRA-154 harboring CRT SVMNT haplotype mutant assessed as reduction in parasite viability at 500 nM; type: functional, organism-based
[8] = tested on: Plasmodium falciparum; assay: Potentiation of chloroquine-induced antimalarial activity against chloroquine-sensitive Plasmodium falciparum 3D7 isolate MRA-102 assessed as reduction in chloroquine IC50 at 500 nM relative to chloroquine alone; type: functional
[9] = tested on: Plasmodium falciparum; assay: Intrinsic antimalarial activity against chloroquine/artemisinin-resistant Plasmodium falciparum ARS272 harboring CRT K76T mutant assessed as reduction in parasite viability at 500 nM; type: functional, organism-based
[10] = Resistance index, ratio of chloroquine IC50 for chloroquine-resistant Plasmodium falciparum K1 isolate MRA-159 CRT CVIET haplotype mutant to chloroquine IC50 for chloroquine-sensitive Plasmodium falciparum 3D7 isolate MRA-102 at 500 nM
Procedure, shortened: (§1)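 Chloroquine IC50 was measured with the chemoreversal agent fixed at 500 nM in K1 or 7G8 and in sensitive 3D7 (means, n = 3). The resistance ratio is the chloroquine IC50 in K1 or 7G8 divided by the chloroquine IC50 in 3D7.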

[11] = Resistance index, ratio of chloroquine IC50 for intermediate chloroquine-resistant Plasmodium falciparum 7G8 isolate MRA-154 CRT SVMNT haplotype mutant to chloroquine IC50 for chloroquine-sensitive Plasmodium falciparum 3D7 isolate MRA-102 at 500 nM; procedure, shortened: as §1
[12] = Inhibition of CRT CVIET haplotype mutant in chloroquine-resistant Plasmodium falciparum K1 isolate MRA-159 assessed as reversal of chloroquine resistance by measuring reduction in chloroquine IC50 relative to chloroquine alone
Procedure, shortened: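 Chloroquine IC50 was determined in the presence of a fixed 500 nM chemoreversal agent, against chloroquine alone. The RMI is the ratio of chloroquine IC50 with agent to chloroquine IC50 alone. Mean of n = 3; two-tailed t test versus chloroquine without agent.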

[13] = tested on: T1, Chloroquine resistance transporter (Plasmodium falciparum), Q9N623 [K76T]; assay: Inhibition of CRT K76T mutant in chloroquine-resistant Plasmodium falciparum Dd2 isolate MRA-156 assessed as reversal of chloroquine resistance by measuring reduction in chloroquine IC50 at 500 nM relative to chloroquine alone
[14] = tested on: Plasmodium falciparum; assay: Intrinsic antimalarial activity against chloroquine-sensitive Plasmodium falciparum 3D7 isolate MRA-102 assessed as reduction in parasite viability at 500 nM; type: functional, organism-based
[15] = tested on: Plasmodium falciparum; assay: Intrinsic antimalarial activity against chloroquine-resistant Plasmodium falciparum K1 isolate MRA-159 harboring CRT CVIET haplotype mutant assessed as reduction in parasite viability at 500 nM; type: functional, organism-based
[16] = tested on: T1, Chloroquine resistance transporter (Plasmodium falciparum), Q9N623 [K76T]; assay: Inhibition of CRT K76T mutant in chloroquine/artemisinin-resistant Plasmodium falciparum ARS272 assessed as reversal of chloroquine resistance by measuring reduction in chloroquine IC50 at 500 nM relative to chloroquine alone
[17] = Aqueous kinetic solubility of compound in pH 7.4 solution incubated for 24 hrs; type: physicochemical; conditions: aqueous solution pH 7.4, pH 7.4; read-out: Kinetic_solubility
[18] = tested on: Plasmodium falciparum; assay: Intrinsic antimalarial activity against chloroquine/artemisinin-resistant Plasmodium falciparum ARS233 harboring CRT K76T mutant assessed as reduction in parasite viability at 500 nM; type: functional, organism-based
[19] = tested on: Plasmodium falciparum 7G8; assay: Inhibition of CRT SVMNT haplotype mutant in intermediate chloroquine-resistant Plasmodium falciparum 7G8 isolate MRA-154 t assessed as reversal of chloroquine resistance by measuring reduction in chloroquine IC50 at 500 nM relative to chloroquine alone
[20] = tested on: Plasmodium falciparum; assay: Intrinsic antimalarial activity against chloroquine-resistant Plasmodium falciparum Dd2 isolate MRA-156 harboring CRT K76T mutant assessed as reduction in parasite viability at 500 nM; type: functional, organism-based
[21] = tested on: Plasmodium falciparum; assay: Intrinsic antimalarial activity against chloroquine-sensitive Plasmodium falciparum HB3 isolate MRA-155 assessed as reduction in parasite viability at 500 nM; type: functional, organism-based
[22] = tested on: T1, Chloroquine resistance transporter (Plasmodium falciparum), Q9N623 [K76T]; assay: Inhibition of CRT K76T mutant in chloroquine/artemisinin-resistant Plasmodium falciparum ARS233 assessed as reversal of chloroquine resistance by measuring reduction in chloroquine IC50 at 500 nM relative to chloroquine alone
[23] = tested on: Plasmodium falciparum; assay: Intrinsic antimalarial activity against chloroquine/artemisinin-resistant Plasmodium falciparum NHP4773 harboring CRT K76T mutant assessed as reduction in parasite viability at 500 nM; type: functional, organism-based

Compound | Ratio IC50 [1] | Ratio IC50 [2] | Ratio IC50 [3] | Activity [4] [%] | Activity [5] | Ratio IC50 [6] | Activity [7] | Ratio IC50 [8] | Activity [9] | Ratio IC50 [10] | Ratio IC50 [11] | Ratio IC50 [13] | Activity [14] | Activity [15] | Ratio IC50 [16] | Activity [18] | Ratio IC50 [19] | Activity [20] | Activity [21] | Ratio IC50 [22] | also measured
c1ccc2c(c1)CC(N1CCNCC1)c1ccccc1S2 (stereo not drawn) | 1 | 0.68 | 0.69 | 69.8 | inactive | 0.55 | inactive | 1.21 | inactive | 9.3 | 3.8 | 0.81 | inactive | inactive | 0.68 | inactive | 0.76 | inactive | inactive | 0.64 | EC50 [12]: 343 nM; solubility kinetic at 24 h [17]: 87.1 µg/mL (≈ 294 µM); Activity [23]: inactive
NCC(CCN1CCC(O)CC1)(c1ccccc1)c1ccccc1 | 0.99 | 0.95 | 0.94 | 64.8 | inactive | 0.74 | inactive | 1.13 | inactive | 13.4 | 5.3 | 0.91 | inactive | inactive | 0.93 | inactive | 0.98 | inactive | inactive | 0.9 | Activity [23]: inactive
N#CC(CCN1CCCCC1)(c1ccccc1)c1ccccc1 | 0.98 | 0.66 | 0.74 | 67 | inactive | 0.71 | inactive | 1.2 | inactive | 12.2 | 5.1 | 0.76 | inactive | inactive | 0.7 | inactive | 1 | inactive | inactive | 0.7 | EC50 [12]: 295 nM; Activity [23]: inactive
Clc1ccc2c(c1)C(N1CCNCC1)Cc1ccccc1S2 (stereo not drawn) | 0.93 | 0.73 | 0.73 | 79.6 | inactive | 0.69 | inactive | 1.14 | inactive | 12.4 | 4.8 | 0.83 | inactive | inactive | 0.76 | inactive | 0.88 | inactive | inactive | 0.71 | solubility kinetic at 24 h [17]: 38.1 µg/mL (≈ 115 µM); Activity [23]: inactive
